From ChEMBL document CHEMBL1147740, “Synthesis and biological activity of isoxazolidinyl polycyclic aromatic hydrocarbons: potential DNA intercalators” (J Med Chem, 2006)
≈ marks a conversion by molar mass, not a printed value.

Assays:
MOLT-3 = experiment: Cytotoxicity against MOLT3 Leukemia cells by MTS assay; format: functional, cell-based, Homo sapiens
Procedure, shortened: (§1)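 MTS tetrazolium reduction assay; cells grown under optimal culture conditions for 20 h with compound at 10 to 500 µM or without it; MTS reagent then added for 1 h at 37 °C, humidified 5% CO2; absorbance read at 490 nm. Triplicate. IC50 is the concentration giving 50% reduction of absorbance.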

THP-1 = experiment: Cytotoxicity against THP1 Leukemia cells by MTS assay; format: functional, cell-based, Homo sapiens; procedure, shortened: as §1
U-937 = experiment: Cytotoxicity against U937 Lymphoma cells by MTS assay; format: functional, cell-based, Homo sapiens; procedure, shortened: as §1
Vero [1] = experiment: Cytotoxicity against normal vero kidney cells by MTS assay; format: functional, cell-based, Chlorocebus sabaeus; procedure, shortened: as §1
HEL = experiment: Antiviral activity against HEL cells; format: functional, Homo sapiens
Procedure, shortened: (§2)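 Cytotoxicity scored as the concentration giving a microscopically detectable alteration of normal cell morphology in HEL, HeLa or Vero cells.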

Vero [2] = experiment: Antiviral activity against vero cells; format: functional, Chlorocebus sabaeus; procedure, shortened: as §2
HeLa = experiment: Antiviral activity against HeLa cells; format: functional, Homo sapiens; procedure, shortened: as §2
Human alphaherpesvirus 1 [3] = experiment: Antiviral activity against herpes simplex virus 1 TK- KOS ACVr strain in HEL cells; format: functional
Procedure, shortened: (§3)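 Minimum inhibitory concentration (µg/mL) needed to reduce virus-induced cytopathogenicity by 50%; HSV strains in HEL cells, Punta Toro virus in Vero cells.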

Punta Toro virus = experiment: Antiviral activity against Punta Toro virus in vero cells; format: functional; procedure, shortened: as §3
Human alphaherpesvirus 1 [4] = experiment: Antiviral activity against Herpes simplex virus 1 KOS strain in HEL cells; format: functional, Human herpesvirus 1 strain KOS; details: Human alphaherpesvirus 1, KOS; procedure, shortened: as §3
Human alphaherpesvirus 2 = experiment: Antiviral activity against Herpes simplex virus 2 G strain in HEL cells; format: functional; details: Human alphaherpesvirus 2, G; procedure, shortened: as §3
Vaccinia virus = experiment: Antiviral activity against Vaccinia virus in HEL cells; format: functional; details: Orthopoxvirus vaccinia
Procedure, shortened: (§4)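 Virus infection of HEL cell cultures. The endpoint is the minimum inhibitory concentration (µg/mL) that reduces virus-induced cytopathogenicity by 50%.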

[5] = system: Vesicular stomatitis virus; experiment: Antiviral activity against Vesicular stomatitis virus in HEL cells; format: functional; procedure, shortened: as §4
Human respirovirus 3 = experiment: Antiviral activity against Parainfluenza-3 virus in vero cells; format: functional
Procedure, shortened: (§5)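 Virus infection of Vero cell cultures. The endpoint is the minimum inhibitory concentration (µg/mL) that reduces virus-induced cytopathogenicity by 50%.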

[6] = system: Mammalian orthoreovirus 1; experiment: Antiviral activity against Reovirus 1 in vero cells; format: functional; procedure, shortened: as §5
Sindbis virus = experiment: Antiviral activity against Sindbis virus in vero cells; format: functional; procedure, shortened: as §5
Coxsackievirus B4 [7] = experiment: Antiviral activity against Coxsackie virus B4 in vero cells; format: functional; details: Enterovirus B; procedure, shortened: as §5
[8] = system: Respiratory syncytial virus; experiment: Antiviral activity against Respiratory syncytial virus in HeLa cells; format: functional; details: human respiratory syncytial virus
Procedure, shortened: (§6)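 Virus infection of HeLa cell cultures. The endpoint is the minimum inhibitory concentration (µg/mL) that reduces virus-induced cytopathogenicity by 50%.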

Coxsackievirus B4 [9] = experiment: Antiviral activity against Coxsackie virus B4 in HeLa cells; format: functional; details: Enterovirus B; procedure, shortened: as §6
[10] = system: Vesicular stomatitis virus; experiment: Antiviral activity against Vesicular stomatitis virus in HeLa cells; format: functional; procedure, shortened: as §6
[11] = Homo sapiens, HEL, read-out: MCC
[12] = Chlorocebus sabaeus, Vero, read-out: MCC
[13] = Homo sapiens, HeLa, read-out: MCC
[14] = Human alphaherpesvirus 1, TK- KOS ACVr, read-out: MIC50
[15] = Punta Toro virus, read-out: MIC50

| SMILES | IC50 (MOLT-3; Homo sapiens, MOLT-3) | MCC (HEL; [11]) | MCC (Vero [2]; [12]) | MCC (HeLa; [13]) | MIC50 (Human alphaherpesvirus 1 [4]) | MIC50 (Human alphaherpesvirus 2) | MIC50 (Vaccinia virus) | MIC50 [5] | MIC50 (Human alphaherpesvirus 1 [3]; [14]) | MIC50 (Human respirovirus 3) | MIC50 [6] | MIC50 (Sindbis virus) | MIC50 (Coxsackievirus B4 [7]) | MIC50 (Punta Toro virus; [15]) | MIC50 [8] | MIC50 (Coxsackievirus B4 [9]) | MIC50 [10] | further results |
| --- | --- | --- | --- | --- | --- | --- | --- | --- | --- | --- | --- | --- | --- | --- | --- | --- | --- | --- |
| CN1O[C@H](CO)C[C@@H]1c1c2ccccc2cc2ccccc12 (relative stereo) | > 500 µM | – | – | – | – | – | – | – | – | – | – | – | – | – | – | – | – | – |
| CN1O[C@H](CO)C[C@@H]1c1cc2ccccc2c2ccccc12 (relative stereo) | – | – | – | – | – | – | – | – | – | – | – | – | – | – | – | – | – | IC50 (THP-1; thp-1): 148 µM; IC50 (MOLT-3; molt-3): 128 µM; IC50 (U-937; u-937): 154 µM; IC50 (Vero [1]; vero): 231 µM; MCC (HEL): 400 µg/mL; MCC (Vero [2]): 80 µg/mL; MCC (HeLa): 80 µg/mL; MIC50 (Human alphaherpesvirus 1 [3]): >80 µg/mL; MIC50 (Punta Toro virus): 9.6 µg/mL (≈ 32.7 µM) |
| CN1O[C@@H](CO)C[C@@H]1c1c2ccccc2cc2ccccc12 (racemic) | > 500 µM | – | – | – | – | – | – | – | – | – | – | – | – | – | – | – | – | – |
| O=c1[nH]c(=O)n([C@H]2C[C@H](O)[C@@H](CO)O2)cc1/C=C/Br [BRIVUDINE] | – | > 400 µg/mL | > 400 µg/mL | > 400 µg/mL | 0.128 µg/mL (≈ 0.384 µM) | 240 µg/mL (≈ 720 µM) | 48 µg/mL (≈ 144 µM) | > 400 µg/mL | > 400 µg/mL | > 400 µg/mL | > 400 µg/mL | > 400 µg/mL | > 400 µg/mL | > 400 µg/mL | > 400 µg/mL | > 400 µg/mL | > 400 µg/mL | – |
| OC[C@@H]1C[C@H](c2c3ccccc3cc3ccccc23)N(Cc2ccccc2)O1 (racemic) | > 500 µM | – | – | – | – | – | – | – | – | – | – | – | – | – | – | – | – | – |
| CN1O[C@H](CO)C[C@@H]1c1cc2ccccc2c2ccccc12 (racemic) | 125 µM | 400 µg/mL | 80 µg/mL | 80 µg/mL | > 80 µg/mL | > 80 µg/mL | > 80 µg/mL | > 80 µg/mL | 48 µg/mL (≈ 164 µM) | > 16 µg/mL | > 16 µg/mL | > 16 µg/mL | > 16 µg/mL | 9.6 µg/mL (≈ 32.7 µM) | > 16 µg/mL | > 16 µg/mL | > 16 µg/mL | IC50 (THP-1; Homo sapiens, THP-1): 169 µM; IC50 (U-937; Homo sapiens, U-937): 153 µM; IC50 (Vero [1]; Chlorocebus sabaeus, Vero): 246 µM |
| NC(=O)c1ncn([C@@H]2O[C@H](CO)[C@@H](O)[C@H]2O)n1 [RIBAVIRIN] | – | > 400 µg/mL | > 400 µg/mL | > 400 µg/mL | 240 µg/mL (≈ 983 µM) | > 400 µg/mL | 80 µg/mL (≈ 328 µM) | 240 µg/mL (≈ 983 µM) | > 400 µg/mL | 48 µg/mL (≈ 197 µM) | 16 µg/mL (≈ 65.5 µM) | > 400 µg/mL | > 400 µg/mL | 80 µg/mL (≈ 328 µM) | 9.6 µg/mL (≈ 39.3 µM) | 9.6 µg/mL (≈ 39.3 µM) | 16 µg/mL (≈ 65.5 µM) | – |
| Nc1nc2c(ncn2COC(CO)CO)c(=O)[nH]1 [GANCICLOVIR] | – | > 100 µg/mL | – | – | 0.096 µg/mL (≈ 0.376 µM) | 0.032 µg/mL (≈ 0.125 µM) | > 100 µg/mL | > 100 µg/mL | 0.48 µg/mL (≈ 1.88 µM) | – | – | – | – | – | – | – | – | – |
